In the library only some 2.3% were active in any assay of this set; here they are far more common.
TRPC6 inhibitor = blocks the mouse TRPC6 cation channel. B-score at 10 µM. Q61143. HEK293-TRPC6, membrane potential dye, ACh-evoked depolarization; stronger effect = lower value. 310,000 compounds, 1.1% hits;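 active = B-score under library mean minus 3 SD, initial fluorescence not abnormally high, positive integrated signal ratio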;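 also: B-score derived from integrated fluorescence ratio over the kinetic read; more negative B-score means stronger inhibition of depolarization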
Target sequence (Q61143 whole entry, looked up): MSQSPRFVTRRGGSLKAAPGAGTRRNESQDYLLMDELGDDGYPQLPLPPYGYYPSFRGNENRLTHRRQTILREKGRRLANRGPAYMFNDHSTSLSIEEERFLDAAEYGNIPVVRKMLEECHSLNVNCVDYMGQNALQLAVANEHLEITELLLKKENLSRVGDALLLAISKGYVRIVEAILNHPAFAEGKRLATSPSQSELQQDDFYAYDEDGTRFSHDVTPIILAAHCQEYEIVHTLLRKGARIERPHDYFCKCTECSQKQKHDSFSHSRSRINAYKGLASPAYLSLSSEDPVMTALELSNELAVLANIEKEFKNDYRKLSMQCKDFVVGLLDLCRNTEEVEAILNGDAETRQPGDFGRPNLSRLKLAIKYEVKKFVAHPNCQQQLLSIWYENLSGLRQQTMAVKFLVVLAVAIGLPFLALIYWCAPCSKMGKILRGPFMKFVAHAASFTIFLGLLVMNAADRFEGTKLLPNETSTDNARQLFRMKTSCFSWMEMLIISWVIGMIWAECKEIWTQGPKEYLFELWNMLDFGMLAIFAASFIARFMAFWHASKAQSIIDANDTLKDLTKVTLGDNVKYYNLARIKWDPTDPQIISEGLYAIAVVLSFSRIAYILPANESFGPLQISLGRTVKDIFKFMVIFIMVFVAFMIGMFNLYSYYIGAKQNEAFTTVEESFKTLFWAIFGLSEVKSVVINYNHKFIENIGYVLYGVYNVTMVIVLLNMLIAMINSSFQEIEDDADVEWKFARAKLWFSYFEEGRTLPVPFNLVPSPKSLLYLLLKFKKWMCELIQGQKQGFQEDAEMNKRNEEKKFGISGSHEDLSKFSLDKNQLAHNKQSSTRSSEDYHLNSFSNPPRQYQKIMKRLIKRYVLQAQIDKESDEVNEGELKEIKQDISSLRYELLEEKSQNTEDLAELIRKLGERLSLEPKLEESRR
TRPC4 PAM = TRPC4 (mouse) allosteric potentiation; Q9QUQ5; HEK293 TRPC4beta/mu-opioid, DAMGO EC20, Fluo-4 Ca2+ flux; stronger effect = higher value; B-score at 10 µM; 310,000 compounds, 0.42% hits;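 active = B-score of calcium response area above 5 SD of library B-scores, with initial fluorescence ratio within 5 SD of library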;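 also: B-score of integrated fluorescence ratio over time as area under calcium response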
TRPC4 inh = TRPC4 (mouse) channel inhibition; HEK293 TRPC4beta/mu-opioid, DAMGO-evoked Fluo4 calcium flux; stronger effect = lower value; B-score at 10 µM; 300,000 compounds, 0.39% hits;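 active = B-score over 3 SD under the library average, no early fluorescence shift, positive overall ratio signal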
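Material: HEK293 cells with stable TRPC4beta plus mu-opioid receptor expression / Probe or stimulus: DAMGO in two steps, submaximal then maximal / Compound: single concentration per test compound / Technique: kinetic Fluo4 fluorescence imaging of calcium influx / Read-out: per-well B score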
TRPC6 act = activates the mouse TRPC6 cation channel; 310,000 compounds, 0.13% hits; HEK293-TRPC6 membrane potential dye fluorescence; stronger effect = higher value; B-score at 10 µM; Q61143;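 active = B-score of the integrated fluorescence ratio above library mean plus 3 SD, and starting fluorescence ratio within library mean plus 5 SD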;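 also: higher score means more depolarization so channel activation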
TRPC4 agonist = opens the mouse TRPC4 cation channel; B-score at 10 µM; AID 2237; HEK293 TRPC4beta/mu-opioid, Fluo4 calcium fluorescence; stronger effect = higher value; 310,000 compounds, 0.49% hits; Q9QUQ5;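 active = B-score above 5 SD of library B-scores, and initial fluorescence ratio not above library mean plus 5 SD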;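 also: positive B-score marks a calcium rise read as TRPC4 activation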
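Technique: kinetic Fluo4 calcium fluorescence; Test system: TRPC4beta and mu-opioid receptor HEK293 stable cells; Measure: B-scored integrated calcium fluorescence ratio; Benchmarks: low control buffer alone, high control maximal DAMGO; Schedule: 45 min room-temperature Fluo4 loading, 110 s read.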
An asterisk follows results filed as active.

`COC(=O)CC1=NN(c2nc3ccccc3s2)C(=O)/C1=C/N(C)C` gave TRPC6 inhibitor inactive, TRPC4 PAM inactive, TRPC4 inh inactive, TRPC6 act inactive and TRPC4 agonist inactive.
Screening CC(C)NCC(O)COCCOc1ccc(C(C)(C)C)cc1 (stereo not given) returned TRPC6 inhibitor inactive, TRPC4 PAM inactive, TRPC4 inh -5*, TRPC6 act inactive and TRPC4 agonist inactive.
OCC1(CC2CCCCO2)CCN(Cc2ccccc2-c2ccco2)CC1 (stereo not given) was read as TRPC6 inhibitor inactive, TRPC4 PAM inactive, TRPC4 inh inactive, TRPC6 act inactive and TRPC4 agonist 75*.
COc1ccc(C(=O)O)cc1S(=O)(=O)N(C)CCc1ccccn1 was read as TRPC6 inhibitor inactive, TRPC4 PAM inactive, TRPC4 inh inactive, TRPC6 act inactive and TRPC4 agonist 46*.
`CCOC(=O)c1sc2nc(CSc3ccccc3)nc(NCCN(C)C)c2c1C` gave TRPC6 inhibitor inactive, TRPC4 PAM inactive, TRPC4 inh -5*, TRPC6 act inactive and TRPC4 agonist inactive.
Screening S=C(Nc1ccccc1)Nc1cc(Cl)ccc1Oc1ccccc1 returned TRPC6 inhibitor inactive, TRPC4 PAM inactive, TRPC4 inh -6*, TRPC6 act inactive and TRPC4 agonist inactive.
CCOc1ccccc1N(C(=O)c1snc(C(N)=O)c1N)C(C(=O)NCc1ccccc1)c1ccc(O)cc1 (stereo not given) was read as TRPC6 inhibitor inactive, TRPC4 PAM inactive, TRPC4 inh -9*, TRPC6 act inactive and TRPC4 agonist inactive.
For COc1ccc(-c2noc(CN3CCCCC3c3nccn3C)n2)cc1 (stereo not given) the results were TRPC6 inhibitor inactive, TRPC4 PAM inactive, TRPC4 inh inactive, TRPC6 act inactive and TRPC4 agonist inactive.
COc1ccc(C=O)cc1Cn1ccnc1 was read as TRPC6 inhibitor inactive, TRPC4 PAM inactive, TRPC4 inh inactive, TRPC6 act inactive and TRPC4 agonist inactive.
`CC#CC[N+](C)(C)CCCCCCCCCCCC` gave TRPC6 inhibitor inactive, TRPC4 PAM inactive, TRPC4 inh -8*, TRPC6 act inactive and TRPC4 agonist inactive.
For COc1ccc2c(C)cc(N3CCCCCC3)nc2c1 the results were TRPC6 inhibitor inactive, TRPC4 PAM inactive, TRPC4 inh -10*, TRPC6 act inactive and TRPC4 agonist inactive.
Cc1ccc(C(=O)C2CCN(CC(=O)NC3CCCC3)CC2)cc1 was read as TRPC6 inhibitor inactive, TRPC4 PAM inactive, TRPC4 inh inactive, TRPC6 act inactive and TRPC4 agonist inactive.
Screening N=C(N)SCc1ccc(O)c([N+](=O)[O-])c1 returned TRPC6 inhibitor inactive, TRPC4 PAM inactive, TRPC4 inh inactive, TRPC6 act inactive and TRPC4 agonist inactive.
For CCc1sc(C(C2C(=O)CC(C)(C)CC2=O)C2C(=O)CC(C)(C)CC2=O)cc1[N+](=O)[O-] the results were TRPC6 inhibitor inactive, TRPC4 PAM inactive, TRPC4 inh inactive, TRPC6 act inactive and TRPC4 agonist 95*.
For O=C(COC(=O)CNS(=O)(=O)c1ccc(Br)cc1Cl)NCCc1ccccc1 the results were TRPC6 inhibitor inactive, TRPC4 PAM inactive, TRPC4 inh inactive, TRPC6 act inactive and TRPC4 agonist inactive.
For C/C(=N\O)C(=O)OC1CC(C)CCC1C(C)C (stereo not given) the results were TRPC6 inhibitor inactive, TRPC4 PAM 13*, TRPC4 inh inactive, TRPC6 act inactive and TRPC4 agonist inactive.
`Cc1nc2c(C(=O)NCc3ccco3)cnn2c(C)c1Cc1ccc(F)cc1Cl` gave TRPC6 inhibitor inactive, TRPC4 PAM inactive, TRPC4 inh inactive, TRPC6 act inactive and TRPC4 agonist inactive.
Screening COc1ccc(N2CCN(c3nc4ccc(C)cn4c(=O)c3C=O)CC2)cc1 returned TRPC6 inhibitor inactive, TRPC4 PAM inactive, TRPC4 inh inactive, TRPC6 act inactive and TRPC4 agonist inactive.
For COc1ccc(-c2csc(NCc3ccco3)n2)cc1C the results were TRPC6 inhibitor inactive, TRPC4 PAM inactive, TRPC4 inh inactive, TRPC6 act inactive and TRPC4 agonist inactive.
Cn1cc(CN2CCCC(CO)(Cc3cccc(Cl)c3)C2)cn1 (stereo not given) was read as TRPC6 inhibitor inactive, TRPC4 PAM inactive, TRPC4 inh inactive, TRPC6 act inactive and TRPC4 agonist inactive.
Cn1c(=O)c(/C=C/c2ccccc2)nc2ccccc21 was read as TRPC6 inhibitor inactive, TRPC4 PAM inactive, TRPC4 inh inactive, TRPC6 act inactive and TRPC4 agonist inactive.
CSc1ccc(NC(=O)NCc2cccnc2)cc1 was read as TRPC6 inhibitor inactive, TRPC4 PAM inactive, TRPC4 inh inactive, TRPC6 act inactive and TRPC4 agonist inactive.
For CN(C)CCSc1nc(-c2ccccc2)nc2c1CCCC2 the results were TRPC6 inhibitor inactive, TRPC4 PAM 20*, TRPC4 inh inactive, TRPC6 act inactive and TRPC4 agonist 68*.
For COc1ccc(Nc2c(-c3ccc(C)cc3)nc3cnccn23)cc1 the results were TRPC6 inhibitor inactive, TRPC4 PAM inactive, TRPC4 inh inactive, TRPC6 act inactive and TRPC4 agonist inactive.
Nc1ccc(-c2nc3c(ccc4ccccc43)[nH]2)cc1 was read as TRPC6 inhibitor -9.5*, TRPC4 PAM inactive, TRPC4 inh inactive, TRPC6 act inactive and TRPC4 agonist inactive.
For O=C(c1ccc([N+](=O)[O-])cc1)N1CCN(c2ncc(Br)cn2)CC1 the results were TRPC6 inhibitor inactive, TRPC4 PAM inactive, TRPC4 inh inactive, TRPC6 act inactive and TRPC4 agonist 219*.
For CCN(CC)C(=O)c1ccc(N)cc1 the results were TRPC6 inhibitor inactive, TRPC4 PAM inactive, TRPC4 inh inactive, TRPC6 act inactive and TRPC4 agonist inactive.
Cc1cc(N2CCCCCC2)nc2ccc(F)cc12 was read as TRPC6 inhibitor inactive, TRPC4 PAM inactive, TRPC4 inh -6*, TRPC6 act inactive and TRPC4 agonist inactive.
`CN(C)CCOC(=O)c1sc2ccccc2c1Cl` gave TRPC6 inhibitor inactive, TRPC4 PAM inactive, TRPC4 inh inactive, TRPC6 act inactive and TRPC4 agonist 92*.
O=C(c1ccc2c(=O)n3c(nc2c1)CCCCC3)N1CCc2ccccc21 was read as TRPC6 inhibitor inactive, TRPC4 PAM inactive, TRPC4 inh inactive, TRPC6 act inactive and TRPC4 agonist inactive.
